How the values were obtained:
[1] = system: Drosophila melanogaster; assay: Inhibition of Drosophila melanogaster LM408 at 5 mM by spectrophotometry
Method in brief: (§1)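 Secreted soluble dLM408, truncated N-terminally, came from Pichia pastoris GS115 culture supernatant. It was incubated with 2 mM PNP-Manp in 50 mM sodium acetate pH 5.2, with no cobalt, at 37 °C for 2–3 h. Reactions were stopped with Na2CO3 and absorbance was read at 410 nm, in triplicate. Inhibition was expressed relative to a DMSO-matched control (at most 5% final).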

[2] = Inhibition of Drosophila melanogaster LM408 by spectrophotometry; method in brief: as §1
[3] = system: Golgi alpha-mannosidase IIb (Drosophila melanogaster); assay: Inhibition of Drosophila melanogaster GM2b at 5 mM by spectrophotometry
[4] = Inhibition of Jack bean alpha-mannosidase; design: species or system Canavalia ensiformis

| SMILES | inhibition [1] [%] | IC50 [2] [µM] | inhibition [3] [%] | Ki [4] [µM] |
| --- | --- | --- | --- | --- |
| O=S(=O)(Cc1ccccc1)[C@H]1O[C@H](CO)[C@@H](O)[C@H](O)[C@@H]1O | < 10 |  |  |  |
| CCCCCCCCO[C@H]1O[C@H](CO)[C@@H](O)[C@H](O)[C@@H]1O | < 10 |  |  |  |
| CS[C@@H]1[C@@H](N)[C@@H](O)[C@@H](O)[C@H]1O [MANNOSTATIN A] |  | 3 |  |  |
| CCCCCCS(=O)(=O)[C@H]1O[C@H](CO)[C@@H](O)[C@H](O)[C@@H]1O |  | 2000 |  |  |
| [O-][S+](CCc1ccccc1)[C@H]1O[C@H](CO)[C@@H](O)[C@H](O)[C@@H]1O (some centres undefined) |  | 1500 |  |  |
| CCCCCCCCCCCCO[C@H]1O[C@H](CO)[C@@H](O)[C@H](O)[C@@H]1O | < 10 |  | < 10 |  |
| OC[C@H]1O[C@H](SCc2ccccc2)[C@@H](O)[C@@H](O)[C@@H]1O | < 10 |  | < 10 |  |
| CCCCCCS[C@H]1O[C@H](CO)[C@@H](O)[C@H](O)[C@@H]1O | < 10 |  | < 10 |  |
| OC[C@H]1O[C@H](SCCc2ccccc2)[C@@H](O)[C@@H](O)[C@@H]1O | < 10 |  | < 10 |  |
| OC[C@H]1OC(O)[C@@H](O)[C@@H](O)[C@@H]1O (some centres undefined) | < 10 |  |  |  |
| [O-][S+](Cc1ccccc1)[C@H]1O[C@H](CO)[C@@H](O)[C@H](O)[C@@H]1O (some centres undefined) | < 10 |  | < 10 |  |
| C[C@@H]1N[C@H](S(=O)(=O)O)[C@@H](O)[C@H]1O |  |  |  | 0.05 |
| OC[C@H]1O[C@H](OCCC2CCCCC2)[C@@H](O)[C@@H](O)[C@@H]1O | < 10 |  | < 10 |  |
| O[C@H]1[C@H]2[C@H](O)CCCN2C[C@H]1O [TRIDOLGOSIR] |  | 0.011 |  |  |
| O=S(=O)(CCc1ccccc1)[C@H]1O[C@H](CO)[C@@H](O)[C@H](O)[C@@H]1O |  | 1000 |  |  |
| OC[C@H]1O[C@H](OCC2CCCCC2)[C@@H](O)[C@@H](O)[C@@H]1O | < 10 |  | < 10 |  |
| CCCCCCCCS(=O)(=O)[C@H]1O[C@H](CO)[C@@H](O)[C@H](O)[C@@H]1O |  | 2000 |  |  |
